SENP8 block-1 = inhibitors of human SENP8 protease. 0.64% of 360,000 active. inhibition, % at 20 µM. recombinant SENP8, Nedd8 substrate fluorescence; in the data active = inhibition mostly above about 40%, no sharp cut-off; inactive = mostly below about 27%
Target sequence (Q96LD8 whole entry, looked up): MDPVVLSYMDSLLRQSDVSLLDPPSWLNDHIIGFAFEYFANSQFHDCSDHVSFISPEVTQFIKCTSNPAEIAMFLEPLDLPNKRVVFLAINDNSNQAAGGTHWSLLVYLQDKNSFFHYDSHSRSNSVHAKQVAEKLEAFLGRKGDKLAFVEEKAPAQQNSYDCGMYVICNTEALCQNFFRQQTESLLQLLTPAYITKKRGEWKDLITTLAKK
SENP7 inh = blocks the human protease SENP7. 1.5% of 330,000 active. Q9BQF6. inhibition, % at 5 µM. recombinant SENP7, Z-RLRGG-aminoluciferin luminescence, 40 min;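 active = inhibition above about 50% at the single test dose, limit read from the data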;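 also: plate controls were DMSO with enzyme for no effect and no enzyme buffer wells for full effect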
Apaf-1 inh = blocks human Apaf-1 apoptosome activity | O14727 | reconstituted apoptosome caspase-3 activity, DEVD-Rh110 fluorescence | inhibition, % at 20 µM | 0.71% of 330,000 active; active = inhibition of at least 40% at 20 µM;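 also: plate controls were DMSO wells for no effect and DEVD-CHO caspase inhibitor wells for full effect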
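detection = Rh110 fluorescence intensity | test system = biochemical Apaf-1 apoptosome reconstitution | also added = cytochrome c and DEVD-Rh110 substrate | schedule = 30 min plus 50 min, RT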
SENP8 block-2 = SENP8 protease inhibition; AID 2540; purified SENP8, Z-RLRGG-aminoluciferin cleavage, luminescence; 1.2% of 330,000 active; Q96LD8; inhibition, % at 10 µM; in the data active = inhibition above about 50%
UBC13 inh = human UBC13 polyubiquitination inhibition | inhibition, % at 20 µM | UBC13 polyubiquitin chain formation, TR-FRET | 0.47% of 330,000 active | P61088; in the data active = inhibition above about 45%, passing the limit was not always enough
Target sequence (P61088 whole entry, looked up): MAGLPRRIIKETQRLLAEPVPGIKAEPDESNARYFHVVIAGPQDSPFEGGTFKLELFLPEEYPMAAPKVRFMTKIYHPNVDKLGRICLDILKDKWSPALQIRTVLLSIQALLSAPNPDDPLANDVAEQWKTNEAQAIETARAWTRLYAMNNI
SENP6 inh = SENP6 protease inhibition; Q9GZR1; Recombinant SENP6 catalytic domain, aminoluciferin luminescence; inhibition, % at 10 µM; 1.8% of 330,000 active;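 active = inhibition above about 50% at the single tested dose, limit read from the data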;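 also: plate controls were DMSO wells with enzyme for no effect and DMSO wells lacking enzyme for full effect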
SENP8 conf = confirmation of human SENP8 protease inhibitors; shares compounds with SENP7 inh; Recombinant SENP8, Z-RLRGG-aminoluciferin luminescence, 60 min; inhibition, % at 12.5 µM; 40% of 6,200 active; AID 488912;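 active = mean inhibition across replicates above about 50%, limit read from the data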
SENP6 conf = human SENP6 inhibition, confirmed; inhibition, % at 12.5 µM; 58% of 6,200 active; recombinant SENP6, Z-RLRGG-aminoluciferin luminescence; shares compounds with SENP7 inh
SENP7 confirm = confirmation of human SENP7 protease inhibitors. 69% of 6,200 active. shares compounds with SENP7 inh. inhibition, % at 12.5 µM. recombinant SENP7, Z-RLRGG-aminoluciferin luminescence, 40 min. AID 488917
Casp3 SENP sel = inhibits human caspase-3 in SENP selectivity test; 60% of 6,200 active; inhibition, % at 12.5 µM; shares compounds with SENP7 inh; purified caspase-3, Z-DEVD-aminoluciferin luminescence, 60 min;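 active = mean inhibition above about 50%, limit read from the data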;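 also: plate controls were enzyme with DMSO for no effect and wells without caspase-3 for full effect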
Target sequence (P42574 28-227 limits assumed): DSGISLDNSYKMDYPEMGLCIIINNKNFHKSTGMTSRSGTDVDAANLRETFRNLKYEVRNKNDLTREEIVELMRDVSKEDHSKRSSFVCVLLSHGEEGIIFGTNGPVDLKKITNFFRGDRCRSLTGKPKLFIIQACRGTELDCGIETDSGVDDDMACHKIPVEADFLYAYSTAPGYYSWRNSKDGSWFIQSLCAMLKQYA
SENP luc ctr = interferes with luciferase luminescence in SENP counter-screen; shares compounds with SENP7 inh; Pre-incubated SENP8/Z-RLRGG-aminoluciferin, luciferase luminescence interference; inhibition, % at 12.5 µM; 39% of 6,200 active;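 active = mean inhibition above about 50% when retested at one dose, limit read from the data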;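 also: plate controls were DMSO wells with completed reaction for no effect and substrate without enzyme for full effect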
* marks the source's active call; other numbers are inactive results; nt = no result shown. An excerpt weighted towards active compounds, which were near 3% of everything screened.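 The calls were made as follows, unless noted: active = mean inhibition above about 50% in the one-dose retest (limit read from the data); inactive = the rest.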

SMILES	SENP8 block-1	SENP7 inh	Apaf-1 inh	SENP8 block-2	UBC13 inh	SENP6 inh	SENP8 conf	SENP6 conf	SENP7 confirm	Casp3 SENP sel	SENP luc ctr
C#CCOCCOCCOCCNc1nc(N2CCN(C(=O)CCCCCCCCCCNC(=O)[C@H](CO)n3cc(CCCSC)nn3)CC2)nc(N2CCN(C(=O)CCCCCCCCCCNC(=O)[C@@H]([C@H](C)O)n3cc(C)nn3)CC2)n1	nt	1.7	32.4	14.0	11.0	4.9	nt	nt	nt	nt	nt
COc1cccc(-c2nnc(-c3ccc(C)o3)o2)c1	-299.3	56.5*	0.8	38.9	15.0	17.6	62.5*	64.5*	89.1*	82.3*	74.0*
O=C(Nc1ccccc1Cl)O/N=C/c1ccc(F)cc1	17.4	nt	nt	nt	nt	nt	nt	nt	nt	nt	nt
O=c1c2ccccc2cnn1-c1ccc(Cl)cc1	-3.6	57.4*	3.0	34.1	10.1	58.9*	23.4	61.5*	73.3*	78.9*	33.2
Cc1ccc(-n2nnc(-c3nccs3)n2)cc1	14.1	97.5*	-0.2	94.4*	0.9	93.6*	96.7*	97.2*	101.3*	96.7*	93.7*
CCn1c(Cc2ccccc2)nnc1SCC(=O)Nc1nccs1	19.7	82.0*	-14.6	2.6	7.2	0.8	10.3	8.1	-6.1	-3.0	1.6
OCCNCc1cc(Br)ccc1OCc1ccc(Cl)cc1	15.5	-7.7	1.3	-11.1	9.2	-4.7	nt	nt	nt	nt	nt
COC(=O)c1cc(C(=O)OCC(=O)NC(=O)NCc2ccccc2)cc([N+](=O)[O-])c1	13.7	-1.4	14.1	0.8	-0.6	-9.9	nt	nt	nt	nt	nt
CC(C)(C)c1ccc(C(=O)Nc2ccc(F)cc2)s1	3.5	72.5*	-8.7	80.5*	4.1	83.9*	57.9*	73.1*	95.1*	65.2*	35.4
CNc1oc(-c2ccccc2)nc1S(=O)(=O)c1ccc(C)cc1	-86.4	-4.9	1.8	6.9	-6.4	-1.6	nt	nt	nt	nt	nt
Fc1cccc(F)c1CSc1nc2ccccc2[nH]1	9.1	74.3*	2.4	51.9*	-20.0	77.0*	61.6*	61.7*	88.8*	71.2*	74.1*
O=C(Nc1ccc(C(=O)N2CCCC2)cc1)c1ccccc1F	5.1	76.6*	-24.1	57.6*	-4.4	69.4*	66.1*	68.0*	91.3*	93.3*	78.0*
O=C(Nc1cccnc1)c1cc(-c2ccc(Cl)cc2)on1	28.5	86.0*	-14.7	28.8	17.1	60.5*	29.1	31.0	66.9*	55.6*	24.3
CCc1ccc(C(=O)Cn2ccsc2=N)cc1	2.6	80.7*	1.2	74.9*	8.7	78.6*	58.4*	53.5*	84.2*	65.5*	74.3*
Cc1cc(C)c(S(=O)(=O)NC(CC(=O)O)c2cccc([N+](=O)[O-])c2)c(C)c1 (centres undefined)	9.4	2.8	12.5	-5.5	-4.1	5.8	nt	nt	nt	nt	nt
NS(=O)(=O)c1c(Sc2ccccc2C(=O)O)ccc2ccccc12	4.8	51.6*	-3.1	-9.2	-26.6	93.6*	-4.4	0.2	-4.4	2.3	40.1
CC1(Oc2ccc(CC#N)cc2)CCN(Cc2ccc(-n3ccnc3)cc2)C1 (centres undefined)	24.5	nt	nt	nt	nt	nt	nt	nt	nt	nt	nt
COc1ccc(CCNC(=O)Nc2nc(C(N)C3CCCCC3)cs2)cc1OC (centres undefined)	11.8	nt	nt	nt	nt	nt	nt	nt	nt	nt	nt
CCOC(=O)/C(C#N)=N/Nc1ccc(S(=O)(=O)N2CCc3ccccc32)cc1	31.3	2.3	-1.7	-3.1	-1.7	-4.8	nt	nt	nt	nt	nt
O=C(O)c1ccc(N/N=C/c2cn(Cc3ccc(F)cc3)c3ccccc23)cc1	-431.4	23.3	-2.8	61.2*	20.2	51.6*	6.7	71.6*	75.2*	8.2	12.0
O=C(Nc1nccs1)c1ccc(-c2ccccc2Cl)o1	-75.6	70.0*	1.3	61.7*	12.7	78.9*	65.6*	69.0*	-6.6	22.7	25.2
O=C(NC(=S)Nc1ccc(S(=O)(=O)Nc2nccs2)cc1)c1cccc(F)c1	8.8	6.3	2.2	39.5	-19.5	63.1*	12.8	8.0	7.8	2.8	-0.2
O=C(c1ccccc1)c1ccc2c(c1)OCCCO2	0.7	62.0*	-0.4	28.2	9.2	43.5	28.1	34.1	74.7*	53.8*	55.0*
Oc1ccc(-c2nc3ccccn3c2NCc2ccco2)cc1	-496.4	0.6	-6.4	5.1	13.2	55.6*	24.9	19.7	60.8*	47.8	44.0
CC1=NN(c2nc3ccccc3[nH]2)C(=O)/C1=C/N(C)C	14.9	95.9*	16.3	92.3*	-22.7	88.2*	87.7*	84.1*	98.5*	96.8*	91.3*
SMILES	SENP8 block-1	SENP7 inh	Apaf-1 inh	SENP8 block-2	UBC13 inh	SENP6 inh	SENP8 conf	SENP6 conf	SENP7 confirm	Casp3 SENP sel	SENP luc ctr
CCOC(=O)N1CCC(NC(=O)CCCN2C(=O)CSc3ncccc32)CC1	16.2	-2.8	2.0	-3.6	3.6	-13.9	nt	nt	nt	nt	nt
CN(C)S(=O)(=O)c1ccc(Cl)c(C(=O)OCC(=O)NNC(=O)c2cccs2)c1	9.5	-4.6	-8.8	1.8	5.1	-7.3	nt	nt	nt	nt	nt
COc1ccc2[nH]cc(CCNC(=O)Cc3ccc(Cl)cc3)c2c1	4.3	4.0	3.5	-4.5	41.1	-10.3	nt	nt	nt	nt	nt
COC(OC)c1ccc(C#N)c(=O)[nH]1	-394.7	-5.7	-5.3	-11.1	2.2	-9.5	nt	nt	nt	nt	nt
O=C(Nc1nc2ccccc2[nH]1)c1cc(F)cc(F)c1	-13.9	54.2*	4.2	27.6	6.4	55.4*	28.2	32.6	73.0*	66.0*	16.1
c1ccc(Nc2nc(-c3ccccc3)ns2)cc1	10.1	83.4*	11.8	60.5*	10.3	76.9*	-5.4	52.6*	91.7*	46.6	8.2
O=C(CC(SCc1ccco1)c1ccc(O)cc1)c1cccs1 (centres undefined)	-3.9	58.1*	6.6	88.0*	-0.4	88.9*	92.9*	91.1*	95.4*	46.2	86.7*
Cc1ccc(-c2cc(-c3ccc(F)cc3)n[nH]2)c(O)c1	2.2	75.5*	7.6	78.8*	12.6	83.3*	86.3*	85.5*	95.4*	42.9	76.1*
COc1cccc(-c2nnc(NC(=O)c3cccc(F)c3)o2)c1	15.0	32.8	4.4	55.7*	-13.2	60.5*	3.5	4.0	3.8	14.7	1.9
Cc1nc(Nc2ccc(C(=O)O)cc2)sc1-c1ccccc1	-400.2	100.0*	-0.2	95.9*	-1.8	94.8*	71.8*	91.9*	67.1*	18.2	6.0
